# CAL PDZ FP-1 – CAL PDZ peptide-binding inhibitors, primary screen, biochemical, fluorescence polarization, Cer-tagged CAL PDZ, HTS; Golgi-associated PDZ and coiled-coil motif-containing protein (Homo sapiens), Q9HD26; purified CAL PDZ, TMR-peptide fluorescence polarization, 1 h; inhibition, % at 20 µM; 0.02% of 330,000 active; AID 504414, 2011;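 active = highest replicate inhibition of at least 40%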;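 note: plate controls were DMSO neutral control wells for no effect and unlabeled competitor peptide control wells for full effect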
#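 Assay system – tagged CAL PDZ protein CerCALP, purified · Timing – 1 h at RT · Compound – single point, 20 µM · Measured by – fluorescence polarization from S- and P-plane intensities, G-factor corrected · Evaluation – inhibition from polarization loss · Probe or stimulus – TMR reporter peptide T*-PRC34 · Buffer or medium – pH 7.4 phosphate-saline buffer, reducing agent, detergent, IgG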
# ARNT-TACC3 inh – disruptors of ARNT/TACC3 protein interaction, primary screen, biochemical, AlphaScreen, single concentration; AlphaScreen His-ARNT PAS-B/GST-TACC3 binding, luminescence; TACC3 fragment carries E629A point mutation; inhibition, % at 9.99 µM; 0.66% of 390,000 active;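 active = mean inhibition of replicates at least 50% and at least half of replicates each reaching 50%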;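 note: 0% = complete ARNT plus TACC3 wells and 100% = ARNT alone without TACC3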
# SR-BI DiI-HDL act – activators of SR-BI mediated DiI-HDL uptake, primary screen, ldlA[mSR-BI] CHO cells, DiI fluorescence; 3 h; 100 = double the neutral-control signal; activation, % at 12.5 µM; 0.096% of 320,000 active; AID 504775, 2011;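 active = mean replicate activation of at least 60% and every replicate at or above 60%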;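 note: 0% = median plate neutral-control signal and 100% = twice that signal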
#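 Assay system: CHO ldlA[mSR-BI] cells, LDL receptor-null, SR-BI overexpressing; medium: Ham's F12 with 0.5% BSA, HEPES 25 mM, pH 7.4; also added: DiI-HDL 10 µg/mL; timing: 3 h uptake period with compound, 37 °C; signal: DiI fluorescence, bottom read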
# miR-122 sensor – miR-122 Renilla sensor signal increase in Huh7, primary screen, miR-122 inhibitor project, cell-based, single point, plate reader. Huh7 miR-122 Renilla luciferase sensor, 48 h; neutral wells = 0, positive control = 100. AID 602342, 2012. 0.3% of 340,000 active. activation (reporter increase), % at 12.5 µM;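 active = mean replicate activation score at least 90 and every replicate individually at or above 90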;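 note: higher luciferase means less miR-122 activity so hits act as miR-122 inhibitors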
# CAL PDZ FP-2 – untagged CAL PDZ binding inhibitors, primary screen, biochemical, fluorescence polarization, HTS. Golgi-associated PDZ and coiled-coil motif-containing protein (Homo sapiens), Q9HD26. purified CAL PDZ, TMR-peptide fluorescence polarization, 1 h. inhibition, % at 24.9 µM. 0.92% of 300,000 active. AID 602252, 2012;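 active = mean inhibition of at least 30% with at least half of replicates also reaching 30%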;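 note: 0% = DMSO neutral control and 100% = excess unlabeled competitor peptide PRC23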
# SR-BI HDL uptake – inhibitors of SR-BI mediated HDL lipid uptake, primary screen, ldlA[mSR-BI] cells, fluorescence, single point; ldlA[mSR-BI] CHO cells, DiI-HDL uptake fluorescence, 3 h; inhibition, % at 12.5 µM; 0.96% of 320,000 active; AID 488896, 2010;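 active = mean replicate inhibition of at least 70% and a set share of replicates each scoring 70 or more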;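 note: 0% = median of neutral control wells and 100% = median of positive control wells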
# Target sequence (Q61009 whole entry, looked up): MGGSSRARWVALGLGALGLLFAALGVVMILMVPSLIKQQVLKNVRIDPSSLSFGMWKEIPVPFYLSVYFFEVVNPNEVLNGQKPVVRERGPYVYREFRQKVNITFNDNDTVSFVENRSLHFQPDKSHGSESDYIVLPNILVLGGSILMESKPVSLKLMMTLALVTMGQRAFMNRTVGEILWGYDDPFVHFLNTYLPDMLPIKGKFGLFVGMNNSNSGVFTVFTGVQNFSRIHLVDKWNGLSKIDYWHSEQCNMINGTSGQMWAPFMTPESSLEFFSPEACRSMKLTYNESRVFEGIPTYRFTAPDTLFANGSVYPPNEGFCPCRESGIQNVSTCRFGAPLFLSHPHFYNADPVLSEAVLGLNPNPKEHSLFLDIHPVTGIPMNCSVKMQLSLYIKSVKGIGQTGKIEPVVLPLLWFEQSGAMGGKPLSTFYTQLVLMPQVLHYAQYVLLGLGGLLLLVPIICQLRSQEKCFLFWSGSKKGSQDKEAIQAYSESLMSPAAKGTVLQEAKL
# * marks the source's active call; other numbers are inactive results; ? = inconclusive; . = no result shown; [ ] = another dose, or the depositor's remark. A selection: hits, their analogues and other compounds. The true share with any hit is near 2.1%.
SMILES,CAL PDZ FP-1,ARNT-TACC3 inh,SR-BI DiI-HDL act,miR-122 sensor,CAL PDZ FP-2,SR-BI HDL uptake
COc1cc(OC)c2c(-c3cccc(-c4cccc(C)c4)c3)cc(=O)oc2c1,-0.9,-5.5,-59.4,5.5,-3.6,59.4
CC(C)(C)OC(=O)N1CCC(C(=O)N[C@@H](Cc2c[nH]c3ccccc23)C(=O)O)CC1,.,-7.9,-1.1,6.8,8.0,1.1
O=C(CN1C(=O)NC2(CCCCC2)C1=O)Nc1ccc(N2CCCCC2)cc1,-1.1,11.8,13.2,.,3.1,-13.2
O=C(NCc1cccnc1)c1ccc(NC(=O)c2ccco2)cc1,-0.7,2.1,12.5,-3.4,135.1*,-12.5
CCOC(=O)C1CCN(C(=O)c2ccc(OCC(=O)Nc3cccc(C(F)(F)F)c3)c(OC)c2)CC1,-3.3,-0.4,-70.5,.,-1.0,?
COc1ccc(-c2[nH]n(-c3ccc([N+](=O)[O-])cc3)c(=O)c2C=NCC2CCCO2)cc1 (stereo not drawn),0.9,-0.9,-82.0,.,-8.0,82.0*
O=C(CSc1cccc2cccnc12)Nc1ccccc1F,-0.1,58.5*,15.7,0.7,.,-15.7
COc1cccc(S(=O)(=O)Nc2ccc3c(c2)OC[C@@H](C)N(Cc2ccccc2F)C[C@@H](C)[C@@H](OC)CN(C)C3=O)c1,.,5.9,.,.,.,.
COc1ccc(C(=O)NCC(=O)OCC(=O)c2ccc(Cl)cc2)cc1OC,0.0,-7.8,-9.8,-5.4,33.9*,9.8
Cc1cccc(S(=O)(=O)C(C#N)c2nc3ccccc3nc2N2CCCC2)c1 (stereo not drawn),-0.5,15.5,-10.9,118.6*,-0.7,10.9
Cc1ccc(C(=O)Nc2cccc([N+](=O)[O-])c2)cc1S(=O)(=O)Nc1ccc(NC(=O)c2ccccc2)cc1,-1.4,-1.9,-23.6,.,-8.3,23.6
O=C(C[C@H]1C=C[C@H](NC(=O)Nc2ccc(F)cc2)[C@@H](CO)O1)NCCN1CCCC1,.,-13.2,.,14.0[16.7 µM],.,.
CC(=O)c1cccc(NC(=O)CCNC(=O)c2cccc(C)c2)c1,-1.1,0.1,8.1,0.0,70.6*,-8.1
CS(=O)(=O)N1N=C(c2ccc(Cl)cc2)CC1c1cccs1 (stereo not drawn),0.2,.,-1.3,126.3*,.,1.3
CC(C)(C)OC(=O)N(Cc1ccccc1)Cc1cccc(OCc2cccc(NC(=O)c3ccccc3)c2)c1,-1.1,-1.2,-73.4,-3.7,5.2,73.4*
CC(=O)Nc1ccc(C(=O)NNC(=O)c2cccc(C)c2)cc1,-0.6,38.1,15.2,-1.4,41.1*,-15.3
Cc1cccc(NC(=O)Cn2c(/C=C/c3ccccc3)nc3ccccc32)c1,-2.0,47.5*,11.7,.,-2.2,-11.7
O=C(N/N=C/c1ccccc1)c1[nH]ncc1Br,.,-4.8,22.7,.,-3.6,-22.7
CCC(=O)N[C@@H]1CC[C@H](CC(=O)NCc2ccc(OC)cc2)O[C@H]1CO,.,12.2,.,.,.,.
O=C(N[C@@H]1CC[C@H](CCn2cc(C3CCCCC3)nn2)O[C@H]1CO)c1cccnc1,.,3.8,.,.,.,.
CC(C)(C)S(=O)(=O)c1cnc(N2CCCCC2)nc1N,-0.6,-6.0,-10.8,.,50.0*,10.8
CCOc1ccc(NC(=O)CSc2ccc3nnc(-c4ccccn4)n3n2)cc1,-0.8,11.0,4.6,.,1.4,-4.6
CO[C@@H]1CN(C)C(=O)c2cc(NC(=O)C3CC3)ccc2OC[C@H](C)N(C(C)=O)C[C@H]1C,.,2.4,.,.,.,.
CCn1nnc(NC(=O)Cc2ccc(Cl)cc2)n1,-0.7,-10.6,29.9,.,102.3*,-29.9
CC1C(=O)C(C)C(c2cc(Br)ccc2O)NC1c1cc(Br)ccc1O (stereo not drawn),2.1,2.8,-82.6,-1.5,2.6,82.6*
SMILES,CAL PDZ FP-1,ARNT-TACC3 inh,SR-BI DiI-HDL act,miR-122 sensor,CAL PDZ FP-2,SR-BI HDL uptake
COc1ccc(NC(=O)N(C)C[C@H]2OCCCC[C@H](C)Oc3ccc(NC(=O)NC(C)C)cc3C(=O)N([C@@H](C)CO)C[C@H]2C)cc1,.,-7.0,.,6.0[16.7 µM],.,.
O=C(COc1ccc(F)cc1Br)N1CCN(c2ncccn2)CC1,-0.8,1.7,0.8,.,-1.9,-0.8
Nc1nc(CN2CCCCCC2)nc(Nc2ccccc2)n1,-0.2,51.6*,26.0,1.3,-5.3,-26.0
Cc1c(C(=O)NN)[nH]c2ccc([N+](=O)[O-])cc12,.,.,.,-1.4,.,.
Cc1cc(=O)n2nc(N3CCC(C(=O)NCc4cccc(Br)c4)CC3)sc2n1,-0.7,4.0,-19.1,-0.4,119.0*,19.1
CCN(CC)c1ccc(S(=O)(=O)Nc2cc(Cl)ccc2Cl)cc1NC(=S)NC(=O)C1CCCC1,-0.4,-1.2,33.0,284.6*,-5.0,-33.0
Cc1ccccc1Cc1c(C)nc2c(C(=O)N3CCN(Cc4ccc5c(c4)OCO5)CC3)cnn2c1C,.,-18.6,-12.9,3.1,-2.0,12.9
CCC/C(=N\NC(=O)CNC(=O)c1ccc(Cl)cc1)c1ccccc1,-0.7,-6.1,-8.7,.,78.5*,8.7
CCCC(=O)Nc1ccc2c(c1)C(=O)N(C)[C@@H]1CC[C@@H](CC(=O)NCC3CCCCC3)O[C@H]1CO2,.,2.6,.,-0.9[16.7 µM],.,.
Cc1ccc(C(=O)NCc2ccco2)cc1S(=O)(=O)Nc1cccc(C)c1C,0.3,-13.9,18.4,244.3*,-4.7,-18.4
CC(=O)Nc1ccc(NC(=O)C2CCN(C(=O)C3CC(=O)N(c4ccc(C)cc4)C3)CC2)cc1 (stereo not drawn),-4.0,1.4,-17.8,-8.6,0.9,17.8
COc1ccc(C)cc1NC(=O)C1CCN(C(=O)Cc2ccccc2)CC1,-0.5,-6.9,-76.3,.,-6.7,76.3*
C[C@@H]1CCCCO[C@H](CN(C)S(=O)(=O)c2cccs2)[C@@H](C)CN([C@@H](C)CO)C(=O)c2cc(NC(=O)Nc3ccc(F)cc3)ccc2O1,.,13.8,.,19.8[16.7 µM],.,.
COC(=O)c1cn(C(=O)/C=C/c2ccc(OC)c(OC)c2)c2ccccc12,-3.9,-0.5,-92.6,11.6,-0.4,92.6*
COc1ccc(N=C2SCC(c3ccc([N+](=O)[O-])cc3)=NN2CCO)cc1,-0.2,7.4,-5.4,.,-2.3,5.4
Cc1nc(NCCc2ccccc2F)c(C#N)c(C)c1[N+](=O)[O-],0.2,2.1,-74.4,2.4,-1.2,74.4*
CN1C(=O)c2cc(NC(=O)C3CCCC3)ccc2OC[C@@H]2O[C@@H](CC(=O)O)CC[C@H]21,.,1.9,.,22.5[16.7 µM],.,.
